Measurements taken from publication PMC8590456 (Nature chemical biology, 2021).

Key:
[1] = system: wild-type T-ALL cell lines (Jurkat and MOLT4); test: 3-day growth rate inhibition; format: cell-based, Human; details: GR assay, 72 h
Procedure, shortened: (§1)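 Cells were kept in RPMI 1640 with 10% FBS at 37 °C and 5% CO2, then plated at 6×10^3 cells/well for 24 h. Time 0 was read, then cells were dosed 10 nM–10 μM for 72 h. Viable cells were read by CellTiter-Glo luminescence. GR values, GR50 and GRmax were calculated from time-0 and 72-h data, with growth relative to DMSO. Mean ± s.d., n=3 biologically independent samples, representative of 2 experiments.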

[2] = target: CDK13 (Homo sapiens, UniProt Q14004); test: Immunoblot of CDK13 protein level in Jurkat cells; format: cell-based; details: 6 h, indicated concentrations
Procedure, shortened: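 Jurkat cells were treated 6 h with DMSO or CDK12 degraders at the indicated concentrations in a preliminary screen. Lysis was in NP40 buffer with protease and phosphatase inhibitors plus 1 mM PMSF. Immunoblots for CDK12, CDK13 and β-actin were imaged on an infrared scanner.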

[3] = system: CRBN−/− cells (Jurkat and MOLT4); test: 3-day growth rate inhibition; format: cell-based, Human; details: 72 h
Procedure, shortened: as §1

[4] = system: Jurkat cells; test: 3' poly; format: cell-based, Human; details: 8 h
Procedure, shortened: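 Poly(A) 3'-end libraries were sequenced. Metagene profiles of normalised reads span gene bodies ±2 kb, with sense and antisense reads shown separately. Differential expression used 3' UTR-associated poly(A)-site counts summed per gene. Intronic versus 3' UTR poly(A) usage was compared by odds ratio for transcripts with TPM > 1.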

[5] = system: Cyclin K; test: Immunoblot of Cyclin K protein level in Jurkat cells; format: cell-based, Human; details: 6 h
[6] = target: CDK9 (Homo sapiens, UniProt P50750+Q96SW2); test: Immunoblot of CDK9 in parental and resistant cells; format: cell-based; details: parental and resistant Jurkat and MOLT4 cells, 250 nM, 8 h
Procedure, shortened: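 Parental and resistant Jurkat and MOLT4 cells were treated 8 h with DMSO, CDK12 degraders or a CDK9 degrader (250 nM). Lysis was in NP40 buffer with protease and phosphatase inhibitors plus 1 mM PMSF. Immunoblots for CDK12 and CDK9, with GAPDH loading control, were imaged on an infrared scanner. Representative of n=2 independent experiments.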

[7] = system: Jurkat and MOLT4 cells; test: Cell cycle analysis by FACS; format: cell-based, Human; details: 24 h, BSJ-4-116 50 nM, BSJ-4-116NC 100 nM
Procedure, shortened: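 Jurkat or MOLT4 cells (0.5×10^6) were treated 24 h. They were fixed in ice-cold 70% ethanol at −20 °C, treated with RNase A (0.5 mg/ml), stained with propidium iodide (50 µg/ml) and analysed by flow cytometry. […] is given as mean ± s.d. of n=2 biologically independent samples, representative of 2 experiments.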

[8] = target: CDK12 I733V/Cyclin K (Homo sapiens, UniProt Q9NYV4, I733V); test: 32P-labeled ATP mutated CDK12 kinase assay; format: biochemical; details: recombinant I733V CDK12 vs wild type
Procedure, shortened: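 GST-CDK12 (714–1063) I733V (site-directed mutagenesis) and GST-cyclin K (1–267) were co-expressed with yeast CAK in Sf9 cells for 72 h. Purification was by GST affinity, TEV tag cleavage and size exclusion. The 0.2 μM complex was preincubated with varying compound concentrations for 5 min at 30 °C. Substrate and 0.2 mM [γ-32P]-ATP were added for 15 min at 30 °C. The reaction was stopped with 50 mM EDTA, spotted onto nitrocellulose, washed in phosphoric acid and scintillation-counted.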

Sequence of CDK13 (Q14004 whole entry): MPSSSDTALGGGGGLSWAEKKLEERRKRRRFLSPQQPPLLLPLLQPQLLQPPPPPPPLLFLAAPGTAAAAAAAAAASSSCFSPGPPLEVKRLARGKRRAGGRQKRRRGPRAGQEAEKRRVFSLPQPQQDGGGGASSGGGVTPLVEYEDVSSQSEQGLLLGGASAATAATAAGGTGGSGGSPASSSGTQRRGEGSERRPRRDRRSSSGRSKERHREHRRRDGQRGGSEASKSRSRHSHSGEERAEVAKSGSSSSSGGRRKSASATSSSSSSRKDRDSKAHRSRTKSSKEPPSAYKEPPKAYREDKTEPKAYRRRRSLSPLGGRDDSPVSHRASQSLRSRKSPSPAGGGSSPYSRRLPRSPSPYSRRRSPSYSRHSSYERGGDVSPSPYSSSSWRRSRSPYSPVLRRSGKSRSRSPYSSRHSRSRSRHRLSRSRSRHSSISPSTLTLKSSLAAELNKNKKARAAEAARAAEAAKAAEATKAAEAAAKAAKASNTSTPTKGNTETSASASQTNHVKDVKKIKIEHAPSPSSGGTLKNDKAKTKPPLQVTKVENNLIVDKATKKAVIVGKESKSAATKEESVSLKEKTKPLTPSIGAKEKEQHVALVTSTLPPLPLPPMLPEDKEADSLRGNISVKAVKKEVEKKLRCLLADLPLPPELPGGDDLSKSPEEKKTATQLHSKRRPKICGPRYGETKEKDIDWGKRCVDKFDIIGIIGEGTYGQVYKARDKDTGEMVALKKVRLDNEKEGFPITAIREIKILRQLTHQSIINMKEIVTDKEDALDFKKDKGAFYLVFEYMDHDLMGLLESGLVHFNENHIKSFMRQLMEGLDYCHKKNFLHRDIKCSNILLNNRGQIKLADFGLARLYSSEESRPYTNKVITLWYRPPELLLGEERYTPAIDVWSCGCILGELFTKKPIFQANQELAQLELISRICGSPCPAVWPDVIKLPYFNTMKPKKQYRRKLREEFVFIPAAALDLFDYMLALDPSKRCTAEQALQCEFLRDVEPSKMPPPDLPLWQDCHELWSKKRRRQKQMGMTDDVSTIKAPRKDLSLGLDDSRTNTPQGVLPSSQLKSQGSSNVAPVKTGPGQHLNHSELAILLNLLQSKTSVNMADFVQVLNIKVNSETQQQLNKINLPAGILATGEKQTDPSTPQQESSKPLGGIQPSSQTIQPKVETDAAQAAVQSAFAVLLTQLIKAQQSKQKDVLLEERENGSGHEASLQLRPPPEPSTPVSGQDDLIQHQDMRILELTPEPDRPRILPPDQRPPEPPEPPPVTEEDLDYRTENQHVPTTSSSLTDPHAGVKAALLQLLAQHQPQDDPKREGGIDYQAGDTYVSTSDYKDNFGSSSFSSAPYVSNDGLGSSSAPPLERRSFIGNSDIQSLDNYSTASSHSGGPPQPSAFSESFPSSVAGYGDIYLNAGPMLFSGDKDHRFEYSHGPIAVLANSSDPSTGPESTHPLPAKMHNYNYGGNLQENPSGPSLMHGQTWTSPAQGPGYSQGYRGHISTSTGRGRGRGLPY
Sequence of CDK13 (O75909 whole entry partner): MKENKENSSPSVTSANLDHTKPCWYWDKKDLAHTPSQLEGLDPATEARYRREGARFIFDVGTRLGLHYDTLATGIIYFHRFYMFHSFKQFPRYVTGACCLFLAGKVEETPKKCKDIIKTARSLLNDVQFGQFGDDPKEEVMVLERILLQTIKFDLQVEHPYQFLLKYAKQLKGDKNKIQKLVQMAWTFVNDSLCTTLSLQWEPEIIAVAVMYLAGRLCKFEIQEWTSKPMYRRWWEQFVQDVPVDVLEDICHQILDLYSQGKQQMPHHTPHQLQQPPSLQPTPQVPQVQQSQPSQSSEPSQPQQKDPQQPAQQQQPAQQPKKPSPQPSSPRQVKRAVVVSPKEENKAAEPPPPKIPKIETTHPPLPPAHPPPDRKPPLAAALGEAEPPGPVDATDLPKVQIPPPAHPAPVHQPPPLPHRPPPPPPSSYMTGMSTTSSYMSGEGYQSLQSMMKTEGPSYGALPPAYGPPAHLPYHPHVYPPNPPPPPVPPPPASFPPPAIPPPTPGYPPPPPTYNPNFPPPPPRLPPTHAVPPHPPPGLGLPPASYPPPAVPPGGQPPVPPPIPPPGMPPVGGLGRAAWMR
Sequence of CDK12 I733V/Cyclin K (Q9NYV4 714-1063 I733V): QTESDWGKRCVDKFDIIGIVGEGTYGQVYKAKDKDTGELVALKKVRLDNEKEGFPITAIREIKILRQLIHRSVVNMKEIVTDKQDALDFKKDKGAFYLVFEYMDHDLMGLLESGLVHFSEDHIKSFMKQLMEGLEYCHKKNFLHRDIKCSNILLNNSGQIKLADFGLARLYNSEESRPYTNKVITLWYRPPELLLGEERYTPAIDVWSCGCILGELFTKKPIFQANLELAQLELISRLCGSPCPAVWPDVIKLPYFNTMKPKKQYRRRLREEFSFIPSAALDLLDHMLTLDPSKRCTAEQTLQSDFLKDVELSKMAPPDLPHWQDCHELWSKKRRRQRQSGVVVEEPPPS
Sequence of CDK12 I733V/Cyclin K (O75909 1-267 partner limits assumed): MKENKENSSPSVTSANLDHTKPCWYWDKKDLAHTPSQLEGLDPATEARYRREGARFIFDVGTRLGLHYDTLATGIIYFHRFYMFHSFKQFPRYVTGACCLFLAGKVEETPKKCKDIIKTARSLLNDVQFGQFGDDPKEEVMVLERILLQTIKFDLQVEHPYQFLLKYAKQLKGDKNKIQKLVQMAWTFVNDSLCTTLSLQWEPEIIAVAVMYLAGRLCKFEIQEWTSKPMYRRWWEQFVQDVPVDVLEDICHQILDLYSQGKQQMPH

SMILES	fold less potent than BSJ-4-116 [1]	CDK13 protein level [2]	sensitivity of CRBN−/− cells in GR assay [3]	genes differentially expressed vs DMSO control cells ([4]; 50 nM)	Cyclin K protein level [5]	sensitivity of resistant cells to CDK9 degrader [6]	cell cycle distribution [7]	effect of I733V on binding affinity in in vitro kinase assay [8]	annotated terminal or 3' poly(A) sites (metagene analysis) [4]	downregulated transcripts ([4]; BSJ-4-116 50 nM, THZ531 250 nM, FDR <= 0.01)
CC(C)S(=O)(=O)c1ccccc1Nc1nc(N[C@@H]2CCCN(CCCCCCCNC(=O)COc3cccc4c3C(=O)N(C3CCC(=O)N(C)C3=O)C4=O)C2)ncc1Cl (stereo partly shown) [BSJ-4-116NC]	10 fold	no effect	responding similarly	1 gene	no effect					
CC(C)(C)c1cnc(CSc2cnc(NC(=O)C3CCN(CC(=O)NCCOCCOCCOCCNc4cccc5c4C(=O)N(C4CCC(=O)NC4=O)C5=O)CC3)s2)o1 (stereo not shown) [THAL-SNS-032]						remained equally sensitive				
CN(C)C/C=C/C(=O)Nc1ccc(C(=O)N2CCC[C@@H](Nc3ncc(Cl)c(-c4c[nH]c5ccccc45)n3)C2)cc1 [THZ531]		no effect	responding similarly		no effect		accumulation of G2/M cells	loss of binding affinity	significant loss	7050
